One data set relates to SGC-7901 cells. Kind of data set: MTT cell viability assay, SGC-7901. In kind it is cell-based, human. The following applies: read-out: IC50 values of compounds on cells, SGC-7901, 72 hours, SGC-7901 gastric cancer cells. A digest of the protocol:
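SGC-7901 cells were seeded at ~5,000/well and exposed 72 h to test compound at 0.096, 0.48, 2.4, 12 and 60 µM. MTT was added for 4 h, formazan dissolved in DMSO and absorbance read at 490 nm. Inhibition ratio = (1 − A treated/A DMSO control) × 100%. IC50, the concentration giving 50% inhibition of proliferation, was calculated by curve fitting.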

For the next data set, the system named is GES-1 cells. Kind of data set: MTT cell viability assay, GES-1 normal gastric mucosa epithelial cells. The following applies: Homo sapiens, GES1, 72 h, read-out: IC50 values of compounds on cells, GES-1. It counts as cell-based. A digest of the protocol:
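GES-1 cells were grown in RPMI-1640 with 10% FBS at 37°C and 5% CO2, seeded at ~5,000 cells/well, then exposed for 72 h to 0.096, 0.48, 2.4, 12 and 60 µM compound. MTT was added for 4 h, formazan dissolved in DMSO, and absorbance read at 490 nm. Inhibition was calculated against the DMSO control, and IC50 is the concentration giving 50% inhibition. At least three independent experiments were run.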
(Tetrazolium assays rely on reduction of a dye to a coloured formazan, in cell work by metabolically active cells.)

For data set [1], the system named is p65 nuclear translocation in SGC-7901 cells. Kind of data set: p65 nuclear translocation, Western blot of nuclear extracts, SGC-7901. In kind it is cell-based, human. Particulars: SGC-7901, pretreatment 60 minutes, TNF-α 1 ng/mL 60 minutes. An outline of the steps: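 SGC-7901 cells were pretreated for 60 min with test compound (10 or 20 µM), a reference NF-κB inhibitor or DMSO, then stimulated with TNF-α at 1 ng/mL for 60 min. Cells were trypsinized and washed thrice in ice-cold PBS. Cytoplasmic extract came from Buffer A (10 min on ice) plus Buffer B (1 min) and a 16,000× g spin for 5 min; nuclear extract from the pellet in Buffer C for 40 min on ice. Nuclear p65 was normalized to Lamin B and cytoplasmic p65 to GAPDH.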
A general note: Immunoblotting shows a protein as a band on a membrane.

Data set [2] deals with p65 nuclear translocation in BGC-823 cells. The data set can be described thus: p65 nuclear translocation, immunofluorescence, BGC-823. In kind it is cell-based, human. The following applies: BGC-823, 20 µM, 60 minutes before TNF-α. An outline of the steps:
(§1)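 Cells were pretreated 60 min with DMSO, test compound (20 µM) or a reference NF-κB inhibitor (20 µM), then stimulated with TNF-α 1 ng/mL for 60 min. After an ice-cold PBS wash, cells were fixed 10 min at room temperature and blocked 1 h. They were incubated overnight at 4°C with rabbit anti-p65, then anti-rabbit Cy3 for 1 h in the dark, and DAPI for 5 min. Fluorescence microscopy at 20×10; p65 red and nuclei blue in merged images.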

For data set [3], the system named is SGC-7901 and BGC-823 cells. The data set can be described thus: Matrigel invasion assay. It counts as cell-based, human. The following applies: 24 hours; Da0324 5 or 10 µM, curcumin 10 µM. A digest of the protocol: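 Transwell inserts were coated with Matrigel and air-dried for 2 h at room temperature. Cells at 1×10^6 cells/mL in serum-free RPMI-1640 with compound or DMSO were placed in the upper chamber, with RPMI-1640 plus 10% FBS below, for 24 h at 37°C. Cells on the lower surface were fixed, crystal violet-stained and counted by light microscopy as the mean of three fields, from three separate treatments.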

Data set [4] relates to SGC-7901 or BGC-823 cells. Kind of data set: Cell cycle analysis by flow cytometry. It counts as cell-based, human. The following applies: 24 hours. A digest of the protocol:
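Cells in RPMI-1640 with 10% FBS were exposed for 24 h to test compound (5 or 10 µM, or 20 µM for the reference) or DMSO. All cells were collected by trypsinization, PBS-washed, fixed in 75% ethanol for 1 h at −20°C, washed, and stained with PI for 15 min at 4°C in the dark. G0/G1, S and G2/M fractions were measured by FACS, from three separate treatments.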
For orientation: A flow cytometer gives signals particle by particle.

For data set [5], the system named is SGC-7901 or BGC-823 cells. Kind of data set: Clonogenic assay. The following applies: 5 µM, 24 hours treatment, then 7 days in fresh medium. In kind it is cell-based, human. An outline of the steps: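 SGC-7901 or BGC-823 cells were exposed to test compound (2.5 or 5 µM) or DMSO for 24 h. The medium was then replaced with fresh medium and colonies grew for 7 days before crystal violet staining and photography.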

Data set [6] is described as follows: Stability in phosphate buffer by UV-visible absorption spectra. It counts as physicochemical. The following applies: phosphate buffer pH 7.4, 250 to 600 nm, every 5 minutes for more than 25 minutes. A digest of the protocol:
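Test compound was dissolved and diluted in DMSO, then mixed into phosphate buffer at pH 7.4. Optical density from 250 to 600 nm was recorded every 5 min for more than 25 min.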

The test system of data set [7] is SGC-7901 or BGC-823 cells. The data set can be described thus: Apoptosis by Annexin-V/PI flow cytometry. Particulars: 10 or 20 µM, 24 hours. It counts as cell-based, human. A digest of the protocol: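 SGC-7901 or BGC-823 cells in RPMI-1640 with 10% FBS at 37°C, 5% CO2, were treated 24 h with test compound (10 or 20 µM), a reference compound (20 µM) or DMSO. Cells were collected, washed twice in PBS, then stained with Annexin-V for 10 min in the dark and with PI for 5 min, and analysed by FACS. Annexin+/PI− cells were scored early apoptotic and Annexin+/PI+ late apoptotic/dead; three separate treatments.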

Data set [8] concerns NF-κB activation induced by TNF-α in SGC-7901 cells. Kind of data set: Western blot of TNF-α-induced NF-κB activation. The following applies: SGC-7901, 10 µM, 60 minutes pretreatment, TNF-α 1 ng/mL 15 minutes. In kind it is cell-based, human. A digest of the protocol:
(§2)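 SGC-7901 or BGC-823 cells were pretreated 60 min with DMSO, test compound (5, 10 or 20 µM) or a reference NF-κB inhibitor (20 µM), then stimulated with TNF-α 1 ng/mL for 15 min. Whole-cell lysates were cleared at 12,000× g, 4°C, 10 min, and equal protein run on SDS-PAGE. Blots were probed overnight for p-IKK, IκB-α and p-IκB-α, then with HRP secondaries 1 h at 37°C. Densitometry normalised to IKK and GAPDH, respectively.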

The test system of data set [9] is p65 nuclear translocation in SGC-7901 cells. The data set can be described thus: p65 nuclear translocation, immunofluorescence, SGC-7901. Particulars: SGC-7901, 20 µM, 1 hour before TNF-α. It counts as cell-based, human. An outline of the steps:
as §1

The subject of data set [10] is caspase 3, bcl-2, bax in SGC-7901 cells. Kind of data set: Western blot of apoptosis-related proteins, SGC-7901. In kind it is cell-based, human. The following applies: SGC-7901, 10 µM, 24 hours. An outline of the steps:
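SGC-7901 cells were exposed 24 h to DMSO, test compound (5, 10 or 20 µM) or a reference compound (20 µM). Lysates were cleared at 12,000× g, 4°C, and equal protein separated by SDS-PAGE. Blots were probed overnight for caspase 3, cleaved caspase 3, bax and bcl-2, with GAPDH as loading control. Bands were quantified by densitometry.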

For data set [11], the system named is NF-κB activation induced by TNF-α in BGC-823 cells. Kind of data set: Western blot of TNF-α-induced NF-κB activation. In kind it is cell-based, human. Particulars: BGC-823, 10 µM, 60 minutes pretreatment, TNF-α 1 ng/mL 15 minutes. A digest of the protocol:
as §2

Consider `Cc1ccc2nc(NCCN)c3ncc(C)n3c2c1` [BMS345541, reference compound], for which the values for the IC50 in the data set with SGC-7901 cells and in the data set on GES-1 cells were 7.8 ± 1.8 µM and 9.8 ± 2.5 µM, respectively. Also, the “Nuclear p65 after TNF-α stimulation” value in data set [1] is listed as “did not significantly increase”. Further, in data set [2], the “p65 nuclear translocation induced by TNF-α” value was “could inhibit the p65 nuclear translocation”.
For `COc1cc(/C=C/C(=O)CC(=O)/C=C/c2ccc(O)c(OC)c2)ccc1O` [CUR, curcumin, reference compound], the IC50 in the data set with GES-1 cells amounted to 29.1 ± 3.8 µM. In addition, in data set [3], the “Invasion through Matrigel” value is recorded as “could similarly inhibit cell invasion”. For the same molecule, in [4] (20 µM), the “Cells arrested in the G2/M phase” value is given as ~ 10%. Moreover, in data set [5], the Colony formation result is recorded as “no significant effects”. Moreover, the “Absorption intensity of the spectrum in phosphate buffer (degradation)” value in [6] is reported as “significantly decreased”.
Take `COc1cccc(/C=C/C(=O)/C=C/c2cccc(OC)c2OC)c1OC` [Compound B19, (1E,4E)-1,5-bis(2,3-dimethoxyphenyl)penta-1,4-dien-3-one]: in the data set on GES-1 cells, the concentration for half-maximal inhibition (IC50) is 3.7 ± 1.9 µM.
Consider `COc1ccc(OC)c(/C=C2\CC/C(=C\c3ccc(O)c(OC)c3)C2=O)c1` [Da0324, (2E,5E)-2-(2,5-dimethoxybenzylidene)-5-(4-hydroxy-3-methoxybenzylidene)cyclopentanone], for which the IC50 in the data set on GES-1 cells was 27.3 ± 8.2 µM. Moreover, the “Invasion through Matrigel” value in data set [3] is “obviously inhibited the invasion”. The “Number of early- and late-period apoptotic cells” value in data set [7] is “significantly higher than those of the curcumin-treated cells”. For the same molecule, the “Phosphorylation of IKK and IκB-α stimulated by TNF-α” value in data set [8] was “significantly inhibit the phosphorylation of IKK and IκB-α”. Moreover, in [9], the “p65 red fluorescence in cell nuclei after TNF-α” value is “the red fluorescence did not increase in the cell nuclei”. The “Caspase 3 level and cleavage” value in data set [10] is “significantly reduced caspase 3 and induced its cleavage”. In data set [4] (10 µM), the “Cells arrested in the G2/M phase” value was about 30%. The “Nuclear p65 after TNF-α stimulation” value in [1] was “did not significantly increase”. Besides, in data set [5], the Colony formation entry is listed as “No colonies were visible”. Further, the “Absorption intensity of the spectrum in phosphate buffer (degradation)” value in data set [6] is on record as “less degraded than curcumin”. Further, in [2], the “p65 nuclear translocation induced by TNF-α” value is listed as “could inhibit the p65 nuclear translocation”. The “Expression of p-IKK and p-IκB-α stimulated by TNF-α” value in data set [11] was “similarly inhibit the expression of p-IKK and p-IκB-α”.

By IC50 is commonly meant the midpoint of a concentration-inhibition curve.

The record behind these values is PMC4780725 (Drug Design, Development and Therapy, 2016).
